This note sets out measurements from ChEMBL document CHEMBL4765245 (Eur J Med Chem, 2020).

For one data set, the system named is HeLa. As to the kind of experiment: Cytotoxicity against human HeLa cells assessed as reduction in cell viability incubated for 72 hrs measured by crystal violet based micro plate reader method. Conditions: hela, 72 h. In outline: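 Two-day-old confluent HeLa Ohio monolayers exposed to half-log dilutions (100 μM downward) in 2% FCS medium for 72 h at 37 °C, 5% CO2. Cells fixed and stained with crystal violet/formalin, dye eluted with acidified citrate-ethanol, OD read at 550/630 nm. Viability expressed relative to six mock-treated controls; CC50 is the mean of at least 3 tests.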

Data set [1] deals with Coxsackievirus B3. As to the kind of experiment: Antiviral activity against Coxsackievirus B3 Nancy infected in human HeLa cell line assessed as inhibition of virus-induced cytopathic effect measured after 48 hrs by crystal violet uptake assay. The format is functional, organism-based. Conditions: Enterovirus B, Nancy, HeLa, 48 h; read-out: IC50. In outline: (§1)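 HeLa Ohio monolayers, 2 days old and confluent, in MEM with 2% FCS. Serial half-log compound dilutions from 100 μM were added just before CVB3 infection. Activity was calculated per Pauwels against six cell and six virus controls; mean IC50 from ≥3 experiments.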
(In general: Cytopathic effects are the visible damage that an infection or toxin causes in cultured cells.)

For data set [2], the system named is Coxsackievirus B3. As to the kind of experiment: Antiviral activity against wild type Coxsackievirus B3 97927 infected in human HeLa cell line assessed as inhibition of virus-induced cytopathic effect measured after 48 hrs by crystal violet uptake assay. The format is functional, organism-based. The following applies: Enterovirus B, 97927, HeLa, 48 h; read-out: IC50. In outline: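 Coxsackievirus B3 infection of 2-day-old HeLa Ohio monolayers in 2% FCS medium. Half-log dilutions from 100 μM added just before infection; guanidine hydrochloride served as positive control. Antiviral activity calculated per Pauwels; IC50 is the mean of at least 3 separate tests.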

Data set [3] relates to Coxsackievirus B3. Description: Antiviral activity against pleconaril-resistant Coxsackievirus B3 97927 11207K/I1092 mutant infected in human HeLa cell line assessed as inhibition of virus-induced cytopathic effect measured after 48 hrs by crystal violet uptake assay. The format is functional, organism-based. The following applies: read-out: IC50. In outline:
as §1

The test system of data set [4] is Coxsackievirus B3. Description: Antiviral activity against pleconaril-resistant Coxsackievirus B3 97927 11207M/I1092 mutant infected in human HeLa cell line assessed as inhibition of virus-induced cytopathic effect measured after 48 hrs by crystal violet uptake assay. The format is functional, organism-based. In outline: as §1
In data set [5] the test system is Coxsackievirus B3. Description: Antiviral activity against pleconaril-resistant Coxsackievirus B3 97927 11207T/I1092 mutant infected in human HeLa cell line assessed as inhibition of virus-induced cytopathic effect measured after 48 hrs by crystal violet uptake assay. The following applies: read-out: IC50. The format is functional, organism-based. The method, boiled down:
as §1

The test system of a further data set is rhinovirus A2. Description: Antiviral activity against Rhinovirus A2 infected in human HeLa cell line assessed as inhibition of virus-induced cytopathic effect measured after 72 hrs by crystal violet uptake assay. The following applies: Rhinovirus A, HeLa, 72 h; read-out: IC50. The data set is classed as functional, organism-based. The method, boiled down:
(§2)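 HeLa Ohio monolayers, 1 day old, in 2% FCS medium. Compound added as serial half-log dilutions from 100 μM immediately before rhinovirus infection. Activity calculated per Pauwels; IC50 is the mean of at least 3 experiments.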

A further data set concerns rhinovirus B5. Description: Antiviral activity against Rhinovirus B5 infected in human HeLa cell line assessed as inhibition of virus-induced cytopathic effect measured after 72 hrs by crystal violet uptake assay. The data set is classed as functional, organism-based. Conditions: Rhinovirus B, HeLa, 72 h; read-out: IC50. In outline:
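HeLa Ohio monolayers, 1 day old, in 2% FCS medium. Compound added as serial half-log dilutions from 100 μM immediately before rhinovirus infection. CPE read at 72 h by crystal violet staining, elution and OD 550/630 nm, with six cell and six virus controls per plate. Activity calculated per Pauwels; IC50 is the mean of at least 3 experiments.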

The subject of the next data set is rhinovirus B14. As to the kind of experiment: Antiviral activity against Rhinovirus B14 infected in human HeLa cell line assessed as inhibition of virus-induced cytopathic effect measured after 72 hrs by crystal violet uptake assay. The format is functional, organism-based. The following applies: Rhinovirus B, HeLa, 72 h; read-out: IC50. In outline:
as §2

A short description of data set [6]: Selectivity index, ratio of CC50 for human HeLa cells to IC50 for Coxsackievirus B3 Nancy infected in HeLa cell line assessed as inhibition of virus-induced cytopathic effect. The format is toxicity. Conditions: read-out: Selectivity Index. In outline: (§3)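 SI calculated as CC50/IC50. Cytotoxicity: 2-day-old confluent HeLa Ohio monolayers were exposed to half-log dilutions from 100 μM in 2% FCS MEM for 72 h at 37 °C, then crystal violet stained, eluted and read at 550/630 nm. Antiviral: compound added just before CVB3 infection of 2-day-old HeLa; CPE scored by crystal violet at 48 h (Pauwels formula). Means from ≥3 tests each.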

The nature of data set [7]: Selectivity index, ratio of CC50 for human HeLa cells to IC50 for Coxsackievirus B3 97927 wild type infected in HeLa cell line assessed as inhibition of virus-induced cytopathic effect. The data set is classed as toxicity. The following applies: read-out: Selectivity Index. The method, boiled down: as §3
Data set [8] in a line: Selectivity index, ratio of CC50 for human HeLa cells to IC50 for pleconaril-resistant Coxsackievirus B3 97927 11207K/I1092 mutant infected in HeLa cell line assessed as inhibition of virus-induced cytopathic effect. The format is toxicity. Conditions: read-out: Selectivity Index. In outline: as §3
Data set [9] is described as follows: Selectivity index, ratio of CC50 for human HeLa cells to IC50 for pleconaril-resistant Coxsackievirus B3 97927 11207M/I1092 mutant infected in HeLa cell line assessed as inhibition of virus-induced cytopathic effect. The data set is classed as toxicity. Conditions: read-out: Selectivity Index. In outline:
as §3

Data set [10] can be described thus: Selectivity index, ratio of CC50 for human HeLa cells to IC50 for pleconaril-resistant Coxsackievirus B3 97927 11207T/I1092 mutant infected in HeLa cell line assessed as inhibition of virus-induced cytopathic effect. The format is toxicity. The following applies: read-out: Selectivity Index. The method, boiled down:
as §3

Data set [11] can be described thus: Selectivity index, ratio of CC50 for human HeLa cells to IC50 for Rhinovirus A2 infected in HeLa cell line assessed as inhibition of virus-induced cytopathic effect. The format is toxicity. The following applies: read-out: Selectivity Index.
Data set [12] in a line: Selectivity index, ratio of CC50 for human HeLa cells to IC50 for Rhinovirus B5 infected in HeLa cell line assessed as inhibition of virus-induced cytopathic effect. The data set is classed as toxicity. The following applies: read-out: Selectivity Index.
Data set [13] is described as follows: Selectivity index, ratio of CC50 for human HeLa cells to IC50 for Rhinovirus B14 infected in HeLa cell line assessed as inhibition of virus-induced cytopathic effect. The data set is classed as toxicity. Conditions: read-out: Selectivity Index.
Data set [14] is described as follows: Elimination rate constant in Balb/c mouse at 100 mg/kg, IG measured upto 7 hrs by HPLC-MS method. The data set is classed as ADME, organism-based. The following applies: in vivo, po. In outline: (§4)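 Male BALB/c mice (~20 g), food withheld 1 h before and after dosing; single 100 mg/kg intragastric dose as suspension in 0.5% CMC with one drop Tween-80. Blood taken at 0.5, 1, 2, 3, 5, 7 h (3 animals per time point); plasma MeCN-precipitated, HPLC-MS (ESI positive). Non-compartmental analysis: AUC by trapezium with extrapolation; CL = dose/AUC; Vd = CL/kel.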

Data set [15] is described as follows: Mutagenicity in Escherichia coli PQ37 at 10 mg/ml by SOS-chromotest. The data set is classed as toxicity.
Data set [16] can be described thus: Genotoxicity in Escherichia coli PQ37 assessed as zone of inhibition at 10 mg/ml measured on day 3 by SOS-chromo0test relative to control. Conditions: 72 h, time 3 day. The data set is classed as toxicity.
Data set [17] in a line: AUC (0 to infinity) in Balb/c mouse at 100 mg/kg, IG measured upto 7 hrs by HPLC-MS method. The data set is classed as ADME, organism-based. Also on record: route […], dose 100 mg/kg, time <=7. Conditions: in vivo, po. In outline:
as §4

Data set [18] in a line: Clearance in Balb/c mouse at 100 mg/kg, IG measured upto 7 hrs by HPLC-MS method. The data set is classed as ADME, organism-based. The following applies: in vivo, po. The method, boiled down:
as §4

Data set [19] can be described thus: Volume of distribution in Balb/c mouse at 100 mg/kg, IG measured upto 7 hrs by HPLC-MS method. The following applies: in vivo, po. The format is ADME, organism-based. The method, boiled down: as §4

For the compound `Cc1cc(-c2noc(C(F)(F)F)n2)ccc1OCCCc1cc(C(=O)N(C)C)no1`, the cytotoxic concentration (CC50) (usually the concentration at which the toxic effect on the cells reaches its halfway point) in the data set on HeLa was determined as 13400 nM. Also, the IC50 (in general, the point on the concentration scale where inhibition reaches its midpoint) in the data set with Coxsackievirus B3 [1] came to 2760 nM; in the data set with Coxsackievirus B3 [2], 20 nM; with Coxsackievirus B3 [3], 4790 nM; in the data set on Coxsackievirus B3 [4] it was 10 nM; with Coxsackievirus B3 [5], 10 nM; with rhinovirus A2, 860 nM. The IC50 in the data set on rhinovirus B5 came out at 5250 nM; in the data set on rhinovirus B14 it was 90 nM. Also, the selectivity ratio came to 4.9 in data set [6]; 669 in data set [7]; 2.8 in [8]; 1340 in data set [9]; 1340 in data set [10]; 15.6 in data set [11]. The selectivity ratio in [12] was found to be 2.6; in [13], 149. In data set [14], this compound displayed a Kel of 0.4373 h⁻¹. In addition, the Activity result in data set [15] is recorded as “Non-Toxic”. In data set [16], the “inhibition zone (IZ)” value was found to be 0 mm. In addition, in [17], the AUC (commonly concentration integrated over time) is 3015.5 ng·h/mL. The clearance in data set [18] is 0.66 L/h. For the same compound, in data set [19], the Vd was determined as 1.52 L.
